Test results published in ChEMBL document CHEMBL1141356, “Derrubone, an inhibitor of the Hsp90 protein folding machinery” (J Nat Prod, 2007).
The source made the active and inactive calls. The calls are words filed in the database; no cut-off is given here.

Experiments:
[1] = Inhibition of Hsp90
How it was run: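 Thermally denatured firefly luciferase refolded in rabbit reticulocyte lysate at room temperature. Run in triplicate and repeated at least twice; luminescence read with 10 s integration. IC50 is the concentration that cuts recovery of luciferase activity by 50% versus DMSO. Linearity checked by anti-luciferase Western blot over the time course.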

[2] = Effect on binding of Hsp90 to HR1 relative to control
[3] = species on record: Oryctolagus cuniculus; experiment: Inhibition of Hsp90-dependent luciferase refolding in rabbit reticulocyte at 100 uM after 20 mins
[4] = species on record: Oryctolagus cuniculus; experiment: Inhibition of Hsp90-dependent maturation and activation of heme-regulated eIF2-alpha kinase in heme-deficient rabbit reticulocyte lysate at 100 uM
[5] = species on record: Bos taurus; experiment: Inhibition of ATPase activity of bovine Hsp70 at upto 400 uM
How it was run: (§1)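 Intrinsic ATPase measured with purified chaperone (bovine Hsp70 or bacterial DnaK, 1 µM) and 1 mM ATP, 3 h at 37 °C, compound or DMSO. Malachite green-molybdate added, then quenched with 3% sodium citrate; absorbance read at 620 nm. Compound tested up to 400 µM. Result is % of solvent control, mean of triplicates.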

[6] = Inhibition of ATPase activity of bacterial DnaK at upto 400 uM; how it was run: as §1
[7] = tested on: MCF7; experiment: Antiproliferative activity against human MCF7 cells expressing ERalpha; format: functional, cell-based
How it was run: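 MCF-7 cells (ERα-positive human breast cancer) grown in 1:1 DMEM:Ham's F-12 with nonessential amino acids, 2 mM L-glutamine, streptomycin, penicillin and 10% FBS at 37 °C, 5% CO2. Antiproliferative IC50 derived from three separate experiments, each run in triplicate.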

[8] = biological target: T1, Heat shock protein HSP90 (Homo sapiens, UniProt P07900+P08238); experiment: Inhibition of Hsp90 in human SkBr3 cells assessed as induction of Her2 degradation by ELISA; format: cell-based
How it was run: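 SkBr3 cells seeded at 3000/well, attached overnight, then treated 24 h. Washed with ice-cold PBS/1% Tween and fixed with -20 °C methanol, 10 min at 4 °C. Blocked in 5% BSA/PBST 1 h. Rabbit anti-Her2 (1:500) overnight at 4 °C, then HRP anti-rabbit (1:1000) 2 h at rt; chemiluminescence read. IC50 from three experiments in triplicate.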

[9] = biological target: T1, Heat shock protein HSP90; experiment: Inhibition of Hsp90 in human MCF7 cells assessed as induction of Raf degradation after 36 hrs by Western blot analysis; format: cell-based
How it was run: (§2)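 MCF-7 cells grown in DMEM:Ham's F-12 (1:1) with nonessential amino acids, 2 mM L-glutamine, antibiotics and 10% FBS. Seeded at 1 × 10^6 per dish, attached overnight, treated with varying concentrations for 36 h at 37 °C, 5% CO2. Harvested for Western blot of client proteins. Controls were GA 500 nM and DMSO.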

[10] = biological target: T1, Heat shock protein HSP90; experiment: Inhibition of Hsp90 in human MCF7 cells assessed as induction of Akt degradation after 36 hrs by Western blot analysis; format: cell-based; how it was run: as §2
[11] = biological target: T1, Heat shock protein HSP90; experiment: Inhibition of Hsp90 in human MCF7 cells assessed as induction of ERalpha degradation after 36 hrs by Western blot analysis; format: cell-based; how it was run: as §2
[12] = biological target: T1, Heat shock protein HSP90; experiment: Inhibition of Hsp90 in human MCF7 cells assessed as induction of Her2 degradation after 36 hrs by Western blot analysis; format: cell-based
[13] = biological target: T1, Heat shock protein HSP90; experiment: Inhibition of Hsp90 in human MCF7 cells assessed as induction of actin degradation after 36 hrs by Western blot analysis; format: cell-based; how it was run: as §2
[14] = tested on: SK-BR-3; experiment: Antiproliferative activity against human SkBr3 cells ERalpha-negative and overexpressing Her2
[15] = species on record: Oryctolagus cuniculus; experiment: Inhibition of Hsp90-dependent activation of heme-regulated Eif2-alpha kinase in heme-deficient rabbit reticulocyte lysate at 100 uM
[16] = Inhibition of Hsp90 in cell based assay

CC1(C)C=Cc2c(cc3occ(-c4ccc5c(c4)OCO5)c(=O)c3c2O)O1
Activity [1]: inactive

COc1cc(OC)c2c(=O)c(-c3ccc4c(c3)OCO4)coc2c1
Activity [1]: inactive

COc1cc(OC)c2c(OC)c(-c3ccc4c(c3)OCO4)c(=O)oc2c1
Activity [1]: inactive

COc1ccc(-c2c(O)c3c(OC)c4c(cc3oc2=O)OC(C)(C)C=C4)cc1
Activity [1]: inactive

COC1=C2C[C@@H](C)C[C@H](OC)[C@H](O)[C@@H](C)/C=C(\C)[C@H](OC(N)=O)[C@@H](OC)/C=C\C=C(/C)C(=O)NC(=CC1=O)C2=O (stereo in doubt) [GELDANAMYCIN]
IC50 [1]: < 0.1 µM | Activity [2]: 80%

CC(C)=CCc1c(O)cc2occ(-c3ccc4c(c3)OCO4)c(=O)c2c1O [DERRUBONE]
IC50 [1]: 0.23 µM | Activity [3]: Active | Activity [4]: Active | Activity [5]: inactive | Activity [6]: inactive | Activity [2]: 46% | IC50 [7]: 9 µM | IC50 [8]: 14 µM | Activity [9]: Active | Activity [10]: Active | Activity [11]: Active | Activity [12]: Active | Activity [13]: Active | IC50 [14]: 12 µM | Activity [15]: Active

CO[C@@H]1[C@@H](OC(N)=O)[C@@H](O)[C@H](Oc2ccc3c(O)c(NC(=O)c4ccc(O)c(CC=C(C)C)c4)c(=O)oc3c2C)OC1(C)C [NOVOBIOCIN]
IC50 [16]: 500 µM

C[C@@H]1C[C@H]2O[C@@H]2C=C/C=C/C(=O)Cc2c(Cl)c(O)cc(O)c2C(=O)O1 [RADICICOL]
IC50 [1]: < 0.1 µM
